“Also recorded” adds a separate entry of the source. Bridge positions count the residues as written; N and C are the ends. Square brackets hold non-standard residues; d marks the D form. Triazole bridges read from a SMILES are 1,4-linked. Peptide text beside a SMILES is read from it. * marks the point of attachment. Biotin = O=C1N[C@H]2[C@H](CS[C@H]2CCCCC(=O)*)N1; Lys(N3) = [N-]=[N+]=NCCCC[C@H](N)C(=O)O; PEG5 = NCCOCCOCCOCCOCCOCCC(=O)O; Pra = C#CC[C@H](N)C(=O)O
Legend:
[1] = biological target: T1, full-length recombinant MrkA protein (Klebsiella pneumoniae, UniProt P12267); test: Sandwich ELISA: immobilised biotinylated PCC captures full-length MrkA; format: binding
T1 sequence (P12267 23-202): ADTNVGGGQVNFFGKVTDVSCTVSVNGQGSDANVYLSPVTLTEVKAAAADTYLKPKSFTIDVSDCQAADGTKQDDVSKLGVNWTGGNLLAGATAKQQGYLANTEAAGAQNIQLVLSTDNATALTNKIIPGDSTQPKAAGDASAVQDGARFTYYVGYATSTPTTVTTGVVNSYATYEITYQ
How it was run: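 NeutrAvidin-coated wells were loaded with 2 μM biotinylated PCC (2 h, room temperature), then blocked overnight in 5% milk at 4 °C. Recombinant MrkA (N-terminal 6xHis-SUMO tag) was titrated for 1 h, followed by rabbit anti-His pAb (1:5000, 1 h) and anti-rabbit HRP (1:2000, 1 h). Peroxidase substrate developed for 1–40 min and was quenched with 1 M H2SO4.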

[2] = system: MrkA-producing multidrug-resistant K. pneumoniae (strains BAA 1705 & 2146); test: Whole-cell ELISA, biotinylated PCC binding; format: cell-based, Klebsiella pneumoniae; settings: Fig. 5C; for binding selectivity towards MrkA-expressing K. pneumoniae cells versus non-target bacteria: whole-cell ELISA versus E. coli and S. Typhimurium; for whole-cell ELISA signal (SAv-HRP, 450 nm): biotinylated PCC at 5 μM
How it was run: (§1)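 10^8 bacteria per test, from overnight cultures at 37 °C with shaking in G-CAA (promotes MrkA) or LB medium. Blocked in PBS-1% BSA (1 h, 37 °C), then incubated with biotinylated PCC in PBS-BSA (1 h, 37 °C). Washed thrice, then streptavidin-HRP (1:1000, 1 h, 37 °C). Developed with TMB, quenched with 2 N H2SO4, absorbance read at 450 nm.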

[3] = system: MrkA-knockout KPPR1 cells; test: Whole-cell ELISA, biotinylated PCC binding; format: cell-based, Klebsiella pneumoniae; settings: mrkA (with mrkB and mrkC) knocked out
How it was run: as §1

[4] = system: K. pneumoniae cells (strain BAA 1705); test: Whole-cell ELISA on cells cultured in G-CAA media or LB; format: cell-based, Klebsiella pneumoniae; settings: biotinylated PCC at 50 μM; Fig. S7B
[5] = system: Escherichia coli (E. coli); test: Whole-cell ELISA, biotinylated PCC binding; format: cell-based; settings: biotinylated PCC at 5 μM; does not express MrkA; Fig. 5C
How it was run: as §1

[6] = system: Salmonella enterica serovar Typhimurium (S. Typhimurium); test: Whole-cell ELISA, biotinylated PCC binding; format: cell-based; settings: biotinylated PCC at 5 μM; does not express MrkA; Fig. 5C
How it was run: as §1

[7] = system: wild type MrkA-expressing KPPR1 cells (ATCC 43816); test: Whole-cell ELISA, biotinylated PCC binding; format: cell-based, Klebsiella pneumoniae; settings: biotinylated PCC at 5 μM down to 5 nM; cells cultured in G-CAA media; 1 h 37 °C
How it was run: as §1

[8] = system: K. pneumoniae cells (strain BAA 2146); test: Flow cytometry antibody recruitment; format: cell-based, Klebsiella pneumoniae; settings: >18 000 single cells
How it was run: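 Cells grown overnight in G-CAA medium, washed, and incubated with DNP-conjugated PCC. After a wash they were stained with Alexafluor488-labelled anti-DNP antibody, washed, resuspended in PBS and held 2 d at 4 °C. Cytometer calibrated with 3.5 μm fluorescent beads. Excitation 488 nm, emission 530 nm. Gated on single cells, with an unstained FMO control setting the DNP+ gate.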

[9] = system: K. pneumoniae cells (strain BAA 1705); test: Gentamicin protection assay: phagocytosis and opsonophagocytic killing; format: cell-based, Klebsiella pneumoniae; settings: for colony counts at 1 h (phagocytosis), control treatments: AR-PCC only (5 μM, no anti-DNP) or anti-DNP antibody only, triplicate
How it was run: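 Bacteria opsonized with DNP-PCC (5 μM, PBS-1% BSA, 1 h, 37 °C), then anti-DNP (1:1000, 1 h, 37 °C). They infected immortalised mouse BMDMs (RPMI, 10% serum) at MOI 50 for 0.5 h at 37 °C. After washing, gentamicin 100 μg ml−1 was added. At 1 h and 24 h, macrophages were lysed in 0.2% Triton X-100 and CFU plated on LB agar. Triplicate.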

2: L-to-A substitution analogue of cy(LLFFF) (ALFFF; macrocycle closed by azidolysine-propargylglycine cyclization; N-terminal Biotin-peg group) [Compound 2]
MrkA binding (ELISA signal) compared to unmodified cy(LLFFF), alanine scan ([1]; full-length MrkA, N-terminal Biotin-peg PCCs, Fig. 4A): Modestly lower binding

17: cy(LLFFF) with a hexa-arginine tag (RRRRRRLLFFF; LLFFF closed into a macrocycle by azidolysine-propargylglycine cyclization; N-terminal Biotin-peg group) [Compound 17]
binding selectivity towards MrkA-expressing K. pneumoniae cells versus non-target bacteria [2]: similarly high selectivity
binding of MrkA protein in mouse sera ([1]; MrkA protein at 250 nM in solutions of 10 and 100% mouse sera, Fig. 4B inset, listed as cy(LLFFF)+R6): bound MrkA protein in solutions of 10 and 100% mouse sera, albeit at lower levels versus in 0% serum; also recorded: binds MrkA protein in the context of sera

CC(C)C[C@@H]1NC(=O)[C@@H](NC(=O)CCOCCOCCOCCOCCOCCNC(=O)CCCC[C@@H]2SC[C@@H]3NC(=O)N[C@@H]32)Cc2cn(nn2)CCCC[C@@H](C(N)=O)NC(=O)[C@H](Cc2ccccc2)NC(=O)[C@H](Cc2ccccc2)NC(=O)[C@H](Cc2ccccc2)NC(=O)[C@H](CC(C)C)NC1=O [cy(LLFFF)] ({Biotin-PEG5}-[Pra]LLFFF[Lys(N3)]-NH2; triazole 1-7)
whole-cell ELISA signal (SAv-HRP, 450 nm) [2]: strong signals
binding selectivity towards MrkA-expressing K. pneumoniae cells versus non-target bacteria [2]: excellent binding selectivity
whole-cell ELISA signal (SAv-HRP, 450 nm) [3]: ELISA intensities comparable to baseline
whole-cell ELISA binding, G-CAA versus LB culture [4]: bound K. pneumoniae cells regardless of MrkA-expression level
whole-cell ELISA signal (SAv-HRP, 450 nm) [5]: only weak signals
whole-cell ELISA signal (SAv-HRP, 450 nm) [6]: only weak signals
whole-cell ELISA signal (SAv-HRP, 450 nm) [7]: strong signals

cy(HNGPT)-DNP (sidechain bridge or staple)
fluorescence intensity (Alexafluor 488 anti-DNP), flow cytometry ([8]; control AR-PCC at 50 μM plus anti-DNP, predominantly): < 1.0 × 10^1

cy(LLFFA) (sidechain bridge or staple)
whole-cell ELISA signal (SAv-HRP, 450 nm) [2]: low signals
whole-cell ELISA signal (SAv-HRP, 450 nm) [3]: ELISA intensities comparable to baseline
whole-cell ELISA binding, G-CAA versus LB culture [4]: bound K. pneumoniae cells regardless of MrkA-expression level
whole-cell ELISA signal (SAv-HRP, 450 nm) [5]: low signals
whole-cell ELISA signal (SAv-HRP, 450 nm) [6]: low signals
whole-cell ELISA signal (SAv-HRP, 450 nm) [7]: much lower intensities

cy(LLFFA)-DNP (sidechain bridge or staple)
colony counts at 1 h (phagocytosis), control treatments [9]: None of these treatments elicited phagocytosis above the basal level

cy(LLFFF)+R6-DNP (sidechain bridge or staple)
colony counts at 1 h (phagocytosis), control treatments [9]: None of these treatments elicited phagocytosis above the basal level

cy(LLFFF)-DNP (sidechain bridge or staple)
colony counts at 24 h (opsonophagocytic killing) ([9]; 24 h of incubation, AR-PCC 5 μM plus anti-DNP): little to no cell counts
colony counts at 1 h (phagocytosis), control treatments [9]: None of these treatments elicited phagocytosis above the basal level
fluorescence (Alexafluor 488 anti-DNP), flow cytometry, versus controls ([8]; AR-PCC at 1 or 5 μM plus secondary antibody): much higher fluorescence
